# Test results reported in the M2OR odorant receptor database.
# Test system: T1, A0A140T8K0
# T1 sequence (whole entry): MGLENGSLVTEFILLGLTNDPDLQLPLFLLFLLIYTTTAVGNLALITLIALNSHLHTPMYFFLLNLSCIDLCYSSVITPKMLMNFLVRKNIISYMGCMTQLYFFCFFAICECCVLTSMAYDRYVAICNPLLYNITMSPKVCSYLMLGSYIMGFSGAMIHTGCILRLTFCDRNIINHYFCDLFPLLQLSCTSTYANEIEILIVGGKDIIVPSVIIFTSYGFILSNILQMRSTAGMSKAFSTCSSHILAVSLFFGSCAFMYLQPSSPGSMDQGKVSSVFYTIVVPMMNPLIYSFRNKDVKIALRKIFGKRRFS
# Conditions: stereoisomer not certain
# In short: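 Whether a receptor–molecule pair is responsive (active) rests on the original authors' judgment that its measured signal was statistically different from baseline. Pairs without that judgment are non-responsive (inactive). Sources used varied assay methods, commonly transient luciferase assays in mammalian cell lines.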
# 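Further: active if original authors judged signal statistically different from baseline.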
row,SMILES,odorant receptor agonist call
1,CCOC(=O)CC(C)C,inactive
2,O=C(O)C1CCC1,inactive
3,Cc1ccc2c(c1)OCC(=O)CO2,inactive
4,CC(=O)OC1(C)CCC23CC1C(C)(C)C2CCC3C (centres undefined),inactive
5,CC(=O)C1(C)CC2=C(CCCC2(C)C)CC1C (centres undefined),inactive
6,COC(OC)c1ccccc1,inactive
7,C=CC(C)=CCC=C(C)CCC=C(C)C,inactive
8,Cc1ccc(OC(=O)C(C)C)cc1,inactive
9,CCCCCC(=Cc1ccccc1)C(OC)OC,inactive
10,OCC=Cc1ccccc1,inactive
11,Cc1occc1SSc1ccoc1C,inactive
12,CCc1occc(=O)c1O,inactive
13,CCCCCC(C)O (centres undefined),inactive
14,CCSCC,inactive
15,C=C(C)C1CC=C(C)CC1 (centres undefined),inactive
16,CCCCCOC(=O)CC,inactive
17,C=C1C2CCC(C2)C1(C)C (centres undefined),inactive
18,CNc1ccccc1C(=O)OC,inactive
19,CCCCCOC(=O)CCC,inactive
20,CCCCC=O,inactive

row,SMILES,odorant receptor agonist call
1,CCN(CC)CC,inactive
2,CCCCCCC=CC=O,inactive
3,CCCCCC(C=O)=Cc1ccccc1,inactive
4,CCCCCCCCOC=O,active
5,CCC=CCCC=CC=O,inactive
6,CC(C)=CCCC(C)=CCOC(=O)C(C)C,inactive
7,C=CC(=C)CCC=C(C)C,inactive
8,Cc1ccccc1OC(=O)C(C)C,inactive
9,Cc1c(C)c(C)c(C=O)c(C)c1C,inactive
10,C1CCOC1,inactive
11,O=C(OCc1ccccc1)c1ccccc1O,inactive
12,CCc1ccccc1O,inactive
13,CCCC(C)C(=O)OCC (centres undefined),inactive
14,Cc1ccc(C(C)C)c(O)c1,inactive
15,C1CCOCC1,inactive
16,CCCO,inactive
17,CC=CC(=O)C1=C(C)CCCC1(C)C,inactive
18,CC=C(C)C=O,inactive
19,Cc1ccc(C(C)C)cc1,inactive
